Tested on: MS2 coat protein
Test: apparent Kd, MS2 coat protein; higher = weaker binding; RNA-MaP array
Method in brief: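 Fluorescently labeled MS2 coat protein, from 1.5 nM to 3 μM, was incubated at room temperature with designed RNAs transcribed on an Illumina sequencing chip from sequenced DNA templates. Times ran from 0.8–1.5 h at the lowest concentrations to 10–20 min at the highest, in Tris-HCl pH 7.5 buffer with KCl, MgCl2, BSA, DTT, tRNA and Tween20, with or without input ligand. Each apparent Kd is the median of per-cluster binding-curve fits, and designs with fewer than 10 measured clusters were excluded.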

[1] = designed as: ON switch for flavin mononucleotide, no ligand
[2] = ligand present: flavin mononucleotide, designed as: ON switch for flavin mononucleotide
[3] = designed as: OFF switch for flavin mononucleotide, no ligand
[4] = ligand present: flavin mononucleotide, designed as: OFF switch for flavin mononucleotide
[5] = designed as: ON switch for theophylline, no ligand
[6] = ligand present: theophylline, designed as: ON switch for theophylline

GUAACGGGAAGCAGUGGCUUGACAUGAGGAUCACCCAUGUACAGAAGGGACGAUUACGUAAUGCGUCAGGAUAUGUGCCGUAGA
apparent Kd [1]: 48 nM | apparent Kd [2]: 28.1 nM

UGGAAGAUUGAAGGAUAUCCGGUCAAUUAAUAUGGAGAAGGUCAAUAUAUGGACAUGAGGAUCACCCAUGUAGAGUCAACUCGA
apparent Kd [1]: 38.5 nM | apparent Kd [2]: 26.8 nM

CCCAUUGAGGAGGAUAUACUAUUGGAGACUCUCGUAGAAGGCCUGACAUGAGGAUCACCCAUGUACGUGAUAUC
apparent Kd [3]: 121 nM | apparent Kd [4]: 76.7 nM

AUCUACGUGGGUGAUACCAGCUGGUUAGUACACAUGAGGAUCACCCAUGUGCAGGCAGGCAGCCCUUGGCAGCACCGCAGUGGCU
apparent Kd [5]: 120 nM | apparent Kd [6]: 35 nM

AUAAACCUAACAUGAGGAUCACCCAUGUCCUCCGUCGGUCGAAGAAGGAGUAAUGCUUAUUUUUACUAGGAUAUUCGUAAUCAC
apparent Kd [3]: 90.2 nM | apparent Kd [4]: 216 nM

UGGCACAAGUUAGGAUAUAGCACUUCUGUAAAGCUAGAAGGAACGUUGCACAUGAGGAUCACCCAUGUCAGUAAUUGAUAUGUA
apparent Kd [3]: 10.1 nM | apparent Kd [4]: 12.6 nM

AAUAUUAUGUCGGCCGCCACUUCCCACAAGAGGUGCCUGCACCCACAUGAGGAUCACCCAUGUCGAAGGACCGGGACGCUCAAUU
apparent Kd (designed as: ON switch for tryptophan, no ligand): 16.8 nM | apparent Kd (ligand present: tryptophan, designed as: ON switch for tryptophan): 15.6 nM

CCACAGUAUAAAGGAUAUGCGGCCACGGCAACAGCAGAAGGUUAUGCCACUGUACAUGAGGAUCACCCAUGUCCAACUUUCCCU
apparent Kd [1]: 23.8 nM | apparent Kd [2]: 11.9 nM

CACUGACAUGAGGAUCACCCAUGUCUCCUGCUUGUAGGAUAUAGGUGGUCGCUGGACAGUCUAGAAGGACAUGUAA
apparent Kd [1]: 54.7 nM | apparent Kd [2]: 49.5 nM

ACAUGAGGAUCACCCAUGUGUCUCCUUUCCAUUACGAUCUUUAGAAGGGUCCGCAAACACUCUGGACAGGAUAUAAAGUAUGGC
apparent Kd [3]: 13.4 nM | apparent Kd [4]: 12.2 nM

UGGUUAACAUGACAUGAGGAUCACCCAUGUCUUGGAAUUACAAGAAGGAAGGACACAGGUAGACCUUAGGAUAUUGUGACUUGA
apparent Kd [1]: 24.6 nM | apparent Kd [2]: 11.6 nM

AAAAGAGAAGGAUAUACAGGAAAAGAAAAGAUAUUUCAAUAACAUGAGGAUCACCCAUGUAGAAGGACUAAUAG
apparent Kd [3]: 11.8 nM | apparent Kd [4]: 9.74 nM

ACAAUAAAUCAAGGAUAUGAACGAAGCAAGUGAUCAGAAGGUGAAAUAAACCCAUAAACUCCAACAUGAGGAUCACCCAUGUGA
apparent Kd [1]: 54 nM | apparent Kd [2]: 35.5 nM

AUUGAACAUGAGGAUCACCCAUGUGCGGGUGGUAUAGGAUAUGCAGGAUCCUAAGAGUAAGCAGAAGGAUACACCG
apparent Kd [1]: 445 nM | apparent Kd [2]: 33.4 nM

CCAGCGAGUUAGACCUUACAUGAGGAUCACCCAUGUUGGCGUAGAAGGACGCUCAUAAGCACUGCGUAGGAUAUACUCACCAAU
apparent Kd [3]: 7.99 nM | apparent Kd [4]: 10.4 nM

AGCGUGUAAGGAUAUUGAUCUCCACUUCUGUAGGUCGGUGACAAGAAGGUACAUGAGGAUCACCCAUGUCCAUG
apparent Kd [3]: 19.8 nM | apparent Kd [4]: 21.7 nM

UUGAACAUGAGGAUCACCCAUGUGGAUGAUACCAGCUAAAACAUAAGCCCUUGGCAGCAUUAAAAUGAAAUAUCGAAAAGGAAAG
apparent Kd [5]: 143 nM | apparent Kd [6]: 54.9 nM

ACAUACUUGGGAGGAUAUAUGUUCGUACGCUCGAUAGAAGGCCCAGAAGUAUAAGACAUGAGGAUCACCCAUGUGGCAAGCGUU
apparent Kd [1]: 11.4 nM | apparent Kd [2]: 8.78 nM

GAAUCUACAAACGAUACCAGAUCCGGCUGCCACAUGAGGAUCACCCAUGUCUAGCGACUCAUCCCUUGGCAGCGUGUGCAUCCCG
apparent Kd [5]: 508 nM | apparent Kd [6]: 781 nM

ACGGUAGGCUAGAAGGCCCGGACUCGCCCAGAGGGAGGAUAUAGCAUUGGCGUACUACAUGGCACAUGAGGAUCACCCAUGUAA
apparent Kd [3]: 35.4 nM | apparent Kd [4]: 30.6 nM

ACGUGGGUAACCAAGGAUAUAUUUACACCCACAUGAGGAUCACCCAUGUUCUUGCAGGCAUAUAAAUAGAAGGUGGAAACGCAGUG
apparent Kd [1]: 379 nM | apparent Kd [2]: 129 nM

GACGUCGCCUUAGGAUAUGCCCAUUACAUGAGGAUCACCCAUGUUUCUUAAAGAGGAUCCGCAUGGCAGAAGGAAGGUCUCCAC
apparent Kd [3]: 25.4 nM | apparent Kd [4]: 59.4 nM

UUAGUAACCACAGGAUAUGCGGACGGGUGAAGGGCAGAAGGGUGGGAGUGCACAUGAGGAUCACCCAUGUAACACGCCAUAUUU
apparent Kd [1]: 17.7 nM | apparent Kd [2]: 8.65 nM

GCAUUCGGAUUAGGAUAUCUACAUCAUUCGUUUGGGAUAGAGCUACAUGAGGAUCACCCAUGUGUAGAGAAGGAAUAUGAACAC
apparent Kd [1]: 79 nM | apparent Kd [2]: 83.9 nM

CGCAGGGCCCAGAAGGGCAUAAUGUUAGACUACAUGAGGAUCACCCAUGUGCCACGAGAGGUUGUGCAGGAUAUGGAUCUAUUG
apparent Kd [1]: 56.7 nM | apparent Kd [2]: 23.9 nM
